System: MS2 coat protein
Experiment: apparent Kd, MS2 coat protein; higher = weaker binding; RNA-MaP array
Method in brief: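 With or without input ligand, designed RNAs transcribed on an Illumina sequencing chip from sequenced DNA templates were incubated at room temperature with fluorescently labeled MS2 coat protein at 1.5 nM to 3 μM. The buffer was Tris-HCl pH 7.5 with KCl, MgCl2, BSA, DTT, tRNA and Tween20, and incubation ran 0.8–1.5 h at the lowest and 10–20 min at the highest concentrations. Apparent Kd is reported as the median of fits to binding curves from individual clusters. Designs measured on fewer than 10 clusters are not included.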

[1] = designed as: ON switch for flavin mononucleotide, no ligand
[2] = ligand present: flavin mononucleotide, designed as: ON switch for flavin mononucleotide
[3] = designed as: OFF switch for theophylline, no ligand
[4] = ligand present: theophylline, designed as: OFF switch for theophylline
[5] = designed as: OFF switch for flavin mononucleotide, no ligand
[6] = ligand present: flavin mononucleotide, designed as: OFF switch for flavin mononucleotide
[7] = designed as: OFF switch for tryptophan, no ligand
[8] = ligand present: tryptophan, designed as: OFF switch for tryptophan

Sequence	apparent Kd [1] [nM]	apparent Kd [2] [nM]	apparent Kd [5] [nM]	apparent Kd [6] [nM]	also measured
CCGCACAUGAGGAUCACCCAUGUUCCCAGUCAACUAGGAGCCAAGGAUAUCGUUCGCGAGUGCACCGAGAAGGUGGCCCAUGAA	193	72.6	–	–	–
CCGGGCAGUUUAGGAUAUACACGUGAUUCAUGCGUAGAAGGAAAUCACAGAAUAGUUUCCUGGACAUGAGGAUCACCCAUGUAG	252	147	–	–	–
CCGGGCGCUUAACAGGAUAUAGCAGUACAUACAUGAGGAUCACCCAUGUCUAUCUUGUAAUAAAGCUAGAAGGGUUCAUCCGAGGU	14	9.84	–	–	–
CCUAGACAUGAGGAUCACCCAUGUUAUUGUCUUCAAGGAUAUCGAUGUCUCUCAUAGGCACGAGAAGGUGACUCCU	85.2	67.1	–	–	–
CCUUUUAUUAAUGAUACCAGCGUAUUAAGCAUCACCUUGGACAUGAGGAUCACCCAUGUACGCCCUUGGCAGCAUACCACUGGGU	–	–	–	–	apparent Kd [3]: 42.5 nM; apparent Kd [4]: 53.4 nM
CGACAUUAAACAUGAGGAUCACCCAUGUGACCCUAUUGUCCAAAGGAUAUCUUAUGAAUAGAGAAAGAGAAGGUUGUAUUCCCA	–	–	241	196	–
CGCAGGGCCCAGAAGGGCAUAAUGUUAGACUACAUGAGGAUCACCCAUGUGCCACGAGAGGUUGUGCAGGAUAUGGAUCUAUUG	56.7	23.9	–	–	–
CGCGACUUCAGAGGAUAUGUGCGUGUCACAUGAGGAUCACCCAUGUAAGGUUACCUACGACCGGGACAGAAGGCUGACCCAAAA	61	19.6	–	–	–
CGCUACAUAGCGGCCGCCACUGUCAUGGCUACGAUAGGUCACUCGUACAUGAGGAUCACCCAUGUCAGGACCGGGCUAUCCUCGC	–	–	–	–	apparent Kd [7]: 92.9 nM; apparent Kd [8]: 203 nM
CGUAUGGGUGUCAGGAUAUGCGGGACGCUGUUACUGCAGAAGGGACAUGAGGAUCACCCAUGUAGUUCCAGACC	–	–	18.4	33.3	–
CUAAAACAUGAGGAUCACCCAUGUGUUUAGCGCAGAGGAUAUUGGGAUUGGUUGCUCGCUCAAGAAGGCUGAUUGG	8.55	7.02	–	–	–
CUCAGCGGGCUAGGAUAUGGCCUGUGGUUUAGGCCAGAAGGAGCUCACUAAGCACAUGAGGAUCACCCAUGUCUCAAUGCCUGA	14.8	8.84	–	–	–
CUCCCAAACAAGAAGGGCGUCGAGUACGGUGAACUUGCCACAUAACAUGAGGAUCACCCAUGUACGCAGGAUAUUGGAGCGUUU	–	–	138	234	–
CUCCUCGUAGGAUAUCGCACCGCGUACAUGAGGAUCACCCAUGUGAUUCUAUAGAUUAAGCGAGAAGGACGACAGG	–	–	376	269	–
CUGUAGACAGGAUAUGUUGUGCCGUACAUGAGGAUCACCCAUGUGAGAUCUCGCUACCAUACAGAAGGGUCUAAAC	–	–	43.2	57.4	–
CUGUUUGGAGAGGAUAUGUCGGGAAGCUAAUCAACAGAAGGCUCAACAUGAGGAUCACCCAUGUCGGGUGCGUA	–	–	16.8	49.1	–
CUUCGGCCCAGGGAGAUGACCACAUGAGGAUCACCCAUGUACAGAAGGAGUAUCGGUAGGCCAUACUAGGAUAUGUGAAUAGAC	25.8	31.4	–	–	–
GAAAAUACAUGAGGAUCACCCAUGUGGUGGCGUCAGAUUGGUUAGGAUAUCUUGGCGGGAUACUGAGAGAAGGAACUUUGAAGG	–	–	181	136	–
GAAGAGAGGAUACCGUUUGUAUACAACGAUACCAGUGGUAUGUAUCACCCUUGGCAGCGUGAGACAUGAGGAUCACCCAUGUGGC	–	–	–	–	apparent Kd [3]: 21.2 nM; apparent Kd [4]: 21.6 nM
GAAUCUACAAACGAUACCAGAUCCGGCUGCCACAUGAGGAUCACCCAUGUCUAGCGACUCAUCCCUUGGCAGCGUGUGCAUCCCG	–	–	–	–	apparent Kd (designed as: ON switch for theophylline, no ligand): 508 nM; apparent Kd (ligand present: theophylline, designed as: ON switch for theophylline): 781 nM
GAAUGGAAACUAGGAUAUCGGCAGGAGCGGGAGCGAGAAGGAGUUUACUCGGUAUACAUGAGGAUCACCCAUGUGGGUGUGCUG	–	–	294	252	–

Sequence	apparent Kd [1] [nM]	apparent Kd [2] [nM]	apparent Kd [5] [nM]	apparent Kd [6] [nM]	also measured
GAAUGGAAAGGAUAUCGCUGUUCUGACAUGAGGAUCACCCAUGUACGUGUUAGCUUGUUUCGAGAAGGUUCCACUC	–	–	15.6	21.8	–
GACAGCAUCCGAGGAUAUAUGUACGUAAUCAAACCACAUGAGGAUCACCCAUGUCCUCUAGGUUCAUAGAAGGCGGUUUAGCGU	–	–	455	750	–
GACAGCGAAGGAUAUACAUGAGGAUCACCCAUGUCUCACUAACGUAGCCGCGGGUAAUGUAGAAGGUCGCGAUG	–	–	191	65.4	–
GACCUCCUGCGAGCACAUGAGGAUCACCCAUGUAAGGACCUGAGAAGGCACCGUUAAGAUUGGAGUGAGGAUAUCAGGAUAUAG	–	–	23.5	19.7	–
GACGUCGCCUUAGGAUAUGCCCAUUACAUGAGGAUCACCCAUGUUUCUUAAAGAGGAUCCGCAUGGCAGAAGGAAGGUCUCCAC	–	–	25.4	59.4	–
GACUGGAGGAGAGGAUAUGCAAAGACUCUAUUCGCAGAAGGCUCGUGCGGUCAACAUGAGGAUCACCCAUGUCUGGCGACAUGC	–	–	6.26	8.62	–
GAGACAGGGCAGAAGGUUCUAAACGGCUAAAUGAAAGGAUAUGCAAACAUUGACAUGAGGAUCACCCAUGUGUUAAAAGCUACG	–	–	12.1	9.88	–
GAGCUAUCAGGAUAUACAUGAGGAUCACCCAUGUUUUUUGGAAUCAAGAGGAAUCAAUGUAGAAGGGAUCUCGA	–	–	21.8	28.2	–
GAGGCACGGUCGGCCGCCACUACAGCAGUGGUCCGCCAAGCGAGGUACAUGAGGAUCACCCAUGUUAGGACCGGGACCUGUUUUU	–	–	–	–	apparent Kd [7]: 24.6 nM; apparent Kd [8]: 73.7 nM
GAGUACAGGGAGAAGGUGUAUUAAUACGCACGGCUGGUCACAUGAGGAUCACCCAUGUCGCAUAACAAGGAUAUCCGACUAAUC	–	–	139	213	–
GAUUUACAUGAGGAUCACCCAUGUGAGGAUAUGCCGUACAUCGCGCUCUGAGCUAGUUGCAGAAGGCACAUGAU	–	–	18.9	18.3	–
GCAAAAGCGCUCUAGAGACAUGAGGAUCACCCAUGUGUGGGUAGAAGGUCCUACGUACCAUUAAGGAAGGAUAUACACAUAUAU	1090	540	–	–	–
GCAUAACAUGAGGAUCACCCAUGUGAGGAUAUUCCCUCCGGCAAUUGCUCCCAAGAGGGAAGAAGGCACAGUGG	–	–	146	66.1	–
GCAUUCGGAUUAGGAUAUCUACAUCAUUCGUUUGGGAUAGAGCUACAUGAGGAUCACCCAUGUGUAGAGAAGGAAUAUGAACAC	79	83.9	–	–	–
GCCAUGUAAGGAUAUCUUAACUUGCAUCACGCGCGGAAUGGAGAGAAGGUACAUGAGGAUCACCCAUGUGAAAA	–	–	19.8	28	–
GCGCCAAGUAAGAAGGGCUCAAAGGAAAACCUAGACUUCACUACAUGAGGAUCACCCAUGUCUCAGCAGGAUAUUAUCGGUCAA	22.2	17.9	–	–	–
GCGGACGAUGAGAAGGUAGUAAGGUAGGACAUGAGGAUCACCCAUGUAUGAACUAUCCCAACAACUAAGGAUAUCAGCAACCCU	–	–	7.34	5.77	–
GCGGGAGAUCAGAAGGCUAUAACGUUUCACAUGAGGAUCACCCAUGUGGGCUCCUAGGGAUGGAUAGAGGAUAUGACCGAAUAU	–	–	12.9	13.3	–
GCUACCACCGCAGGAUAUAAUCGGACACUCGUAGCGUUGCGAACAUGAGGAUCACCCAUGUCUAUUUAGAAGGGCGCAUGGGAU	78.8	42.6	–	–	–
GCUAGUAGAGAGAAGGAGCUUGAAUAUUUAGCGCUAGGAUAUCUUCGGUAGCCGUAGAGCAUACAUGAGGAUCACCCAUGUCCG	52.7	27.8	–	–	–

— the EternaBench riboswitch data
